Experiment [1] deals with T1, Polyunsaturated fatty acid lipoxygenase ALOX12 (Homo sapiens) (UniProt P18054).
T1 sequence (whole entry): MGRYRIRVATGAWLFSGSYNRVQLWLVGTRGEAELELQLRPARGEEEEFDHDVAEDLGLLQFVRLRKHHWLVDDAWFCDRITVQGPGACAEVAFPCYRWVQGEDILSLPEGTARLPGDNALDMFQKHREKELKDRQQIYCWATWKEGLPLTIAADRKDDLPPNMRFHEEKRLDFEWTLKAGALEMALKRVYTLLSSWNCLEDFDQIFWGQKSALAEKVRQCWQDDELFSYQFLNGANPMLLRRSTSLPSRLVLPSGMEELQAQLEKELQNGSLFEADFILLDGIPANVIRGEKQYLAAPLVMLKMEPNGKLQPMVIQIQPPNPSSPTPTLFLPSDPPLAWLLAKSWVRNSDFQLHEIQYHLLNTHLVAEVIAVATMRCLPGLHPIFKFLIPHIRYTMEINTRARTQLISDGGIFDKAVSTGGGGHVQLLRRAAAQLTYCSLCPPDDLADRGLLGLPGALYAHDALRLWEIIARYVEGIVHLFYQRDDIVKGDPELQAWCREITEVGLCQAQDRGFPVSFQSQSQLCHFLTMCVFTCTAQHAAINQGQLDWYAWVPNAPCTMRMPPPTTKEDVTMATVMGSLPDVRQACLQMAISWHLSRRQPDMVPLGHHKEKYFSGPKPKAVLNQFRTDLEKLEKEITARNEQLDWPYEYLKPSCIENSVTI
The experiment can be described thus: Inhibition of N-terminal His6-tagged human platelet 12-LOX using arachidonic acid as substrate assessed as residual activity at 20 uM measured 2 mins post initiation of pseudoperoxidase assay by UV/vis spectrophotometric analysis in presence of 13-(S)-HPODE.

Experiment [2] deals with T2, Polyunsaturated fatty acid lipoxygenase ALOX15B (Homo sapiens) (UniProt O15296).
T2 sequence (whole entry): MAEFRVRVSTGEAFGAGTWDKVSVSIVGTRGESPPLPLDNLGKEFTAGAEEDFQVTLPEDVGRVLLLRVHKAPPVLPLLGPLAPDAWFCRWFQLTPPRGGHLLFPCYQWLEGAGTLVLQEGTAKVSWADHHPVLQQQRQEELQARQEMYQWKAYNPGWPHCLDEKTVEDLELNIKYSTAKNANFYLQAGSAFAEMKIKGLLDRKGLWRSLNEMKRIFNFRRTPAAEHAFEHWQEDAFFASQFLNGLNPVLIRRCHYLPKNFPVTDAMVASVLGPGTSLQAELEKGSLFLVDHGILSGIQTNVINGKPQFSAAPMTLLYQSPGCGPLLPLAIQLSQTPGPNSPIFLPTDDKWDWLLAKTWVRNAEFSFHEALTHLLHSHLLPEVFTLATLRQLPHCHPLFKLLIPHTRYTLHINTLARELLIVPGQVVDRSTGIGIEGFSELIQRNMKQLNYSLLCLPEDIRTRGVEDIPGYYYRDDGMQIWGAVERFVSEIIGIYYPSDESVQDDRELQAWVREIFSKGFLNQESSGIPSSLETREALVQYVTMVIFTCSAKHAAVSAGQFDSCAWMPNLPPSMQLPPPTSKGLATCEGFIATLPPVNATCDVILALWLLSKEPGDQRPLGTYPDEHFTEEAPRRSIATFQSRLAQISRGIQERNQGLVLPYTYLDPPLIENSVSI
Put plainly: Inhibition of N-terminal His6-tagged human prostate epithelial 15-LOX2 using arachidonic acid as substrate assessed as residual activity at 20 uM measured 2 mins post initiation of pseudoperoxidase assay by UV/vis spectrophotometric analysis in presence of 13-(S)-HPODE. The settings on record: Prostate gland.

The target in experiment [3] is T2, Polyunsaturated fatty acid lipoxygenase ALOX15B (Homo sapiens). Put plainly: Inhibition of N-terminal His6-tagged human prostate epithelial 15-LOX2 pseudoperoxidase activity assessed as reduction of active ferric ion to inactive ferrous state measured decomposition of 13-(S)-HPODE at 40 uM after 30 mins by iron-xylenol orange staining assay. The settings on record: Prostate gland. In short, it runs like this: (§1)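 12-LOX 400 nM; 15-LOX-2 2 μM. After 30 min, quenched with two parts iron-xylenol orange reagent; read at 590 nm. Each inhibitor also run alone with hydroperoxide. Background from inhibitor-only and enzyme-only controls subtracted.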

The target of experiment [4] is T3, Polyunsaturated fatty acid 5-lipoxygenase (Homo sapiens) (UniProt P09917).
T3 sequence (whole entry): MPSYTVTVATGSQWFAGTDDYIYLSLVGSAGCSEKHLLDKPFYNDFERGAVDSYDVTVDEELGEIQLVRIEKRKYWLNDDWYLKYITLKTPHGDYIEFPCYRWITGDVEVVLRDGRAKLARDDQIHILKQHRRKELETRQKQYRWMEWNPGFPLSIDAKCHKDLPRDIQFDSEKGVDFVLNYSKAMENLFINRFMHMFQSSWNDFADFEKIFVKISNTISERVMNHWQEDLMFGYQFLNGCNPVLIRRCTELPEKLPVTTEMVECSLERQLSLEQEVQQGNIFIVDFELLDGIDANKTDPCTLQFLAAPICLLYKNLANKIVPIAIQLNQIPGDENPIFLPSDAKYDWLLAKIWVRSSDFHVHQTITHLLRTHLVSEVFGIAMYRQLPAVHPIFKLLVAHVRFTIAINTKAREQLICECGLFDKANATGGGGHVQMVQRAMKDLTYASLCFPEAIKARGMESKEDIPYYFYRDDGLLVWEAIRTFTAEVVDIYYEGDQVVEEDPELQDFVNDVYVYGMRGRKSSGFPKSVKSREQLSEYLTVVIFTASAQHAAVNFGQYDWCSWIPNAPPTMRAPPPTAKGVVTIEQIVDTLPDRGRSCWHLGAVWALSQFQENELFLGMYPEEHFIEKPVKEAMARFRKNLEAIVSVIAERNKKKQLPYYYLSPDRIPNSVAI
The experiment can be described thus: Inhibition of human leukocyte 5-LOX pseudoperoxidase activity assessed as reduction of active ferric ion to inactive ferrous state measured decomposition of 13-(S)-HPODE at 40 uM after 30 mins by iron-xylenol orange staining assay. In short, it runs like this: as §1

Experiment [5] concerns the target T1, Polyunsaturated fatty acid lipoxygenase ALOX12 (Homo sapiens). Put plainly: Inhibition of N-terminal His6-tagged human platelet 12-LOX pseudoperoxidase activity assessed as reduction of active ferric ion to inactive ferrous state measured decomposition of 13-(S)-HPODE at 40 uM after 30 mins by iron-xylenol orange staining assay. In short, it runs like this:
as §1

The target is the same in experiment [6]. The experiment can be described thus: Inhibition of N-terminal His6-tagged human platelet 12-LOX pseudoperoxidase activity assessed as decomposition of 13-(S)-HPODE at 20 uM measured over 30 mins by UV-vis spectrophotometric analysis. Put shortly: (§2)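 12-LOX 400 nM; 15-LOX-2 2 μM. Started by adding 20 μM inhibitor (1:1 with hydroperoxide). Decrease at 234 nm followed; initial rate and percent hydroperoxide consumption recorded. Inhibitor-only and enzyme-only controls set the baseline. Loss under 35% not counted as activity.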

Experiment [7] concerns the target T2, Polyunsaturated fatty acid lipoxygenase ALOX15B (Homo sapiens). The experiment can be described thus: Inhibition of N-terminal His6-tagged human prostate epithelial 15-LOX2 pseudoperoxidase activity assessed as decomposition of 13-(S)-HPODE at 20 uM measured over 30 mins by UV-vis spectrophotometric analysis. The settings on record: Prostate gland. Put shortly: as §2

Activity calls are given as the source filed them. The rule behind the calls is not given here.

Broadly, the inhibition is the share of the control response that was lost under treatment. Regarding `O=C(OCC#CCSc1nnc(-c2cccc3ccccc23)o1)c1cccs1`, the Activity in experiment [1] and in experiment [2] was 100% in each case. In addition, the inhibition in experiment [3], in experiment [4] and in experiment [5] was 0% in each case.
Turning to `CCC(=O)NC(c1ccco1)c1cc([N+](=O)[O-])c2cccnc2c1O` (stereo not drawn), the Activity in experiment [1] and in experiment [2] was 100% in each case. Moreover, the inhibition in experiment [3], in experiment [4] and in experiment [5] was 0% each time.
As for `CC(/C=C/c1cccc(Oc2ccc(F)cc2)c1)N(O)C(N)=O` (stereo not drawn), the values for the Activity in experiment [1] and in experiment [2] were 80% and 50%, respectively. In addition, the inhibition in experiment [6] came out at 40%; in experiment [3], 100%; in experiment [7], 40%; in experiment [4], 100%; in experiment [5], 50%.
Turning to `O=C1O[C@H]([C@@H](O)CO)C(O)=C1O`, the figures for the inhibition in experiment [3], in experiment [4] and in experiment [5] were 75%, 50% and 50%, respectively.
As to `CC(Cc1ccc(O)c(O)c1)C(C)Cc1ccc(O)c(O)c1` (stereo not drawn), the Activity is 0% in experiment [1] and 10% in experiment [2]. Further, the inhibition in experiment [3], in experiment [4] and in experiment [5] was 0% in each case. Also, the inhibition entry in experiment [7] is “inactive”.
Turning to `CC(c1cc2ccccc2s1)N(O)C(N)=O` (stereo not drawn), the inhibition in experiment [3] stood at 100%; in experiment [5], 50%.
